Like-named read-outs stand apart in the source and are kept apart here.
Experiments:
[1] = tested on: CT-DNA; test: Viscosity measurements of CT-DNA; settings: 5.0 mM Tris–HCl buffer, pH 7.2; 1.0–6.0 mM
Outline: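 Sonicated CT-DNA held at constant concentration (5.0 mM) with added test compound, EtBr as reference. After 15 min equilibration, flow time measured in triplicate with a stopwatch. η = (t − t0)/t0, with t0 the flow time of buffer alone. Results plotted as (η/η0)^1/3 versus binding ratio.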

[2] = tested on: HepG2 cells; test: MTT cytotoxicity assay on HepG2 cells; type: cell-based, human; settings: 24 h incubation
Outline: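 HepG2 grown in DMEM with 10% FBS and penicillin/streptomycin (100 μg mL−1 each) at 37 °C, 5% CO2. Seeded at 1 × 10^4 cells/mL, 24 h, then exposed to test compound at 10–50 μM (10 μM steps) for 24 h. MTT (5 mg mL−1 in PBS) added for 2–4 h; formazan dissolved in DMSO; read at 560 nm against 1% DMSO control. IC50 from nonlinear regression of % viability versus concentration.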

[3] = target: BSA (Bos taurus, UniProt P02769); test: BSA tryptophan fluorescence quenching titration; type: binding, Bovine; settings: for number of binding sites, n / binding constant K F × 10^−5: Scatchard equation; for binding constant K F × 10^−5: head: KF × 10^−5; for Stern–Volmer quenching constant K sv × 10^−5: Tris–HCl/50 mM NaCl pH 7.2, head: Ksv × 10^−5; for bimolecular quenching rate constant k q × 10^−10: head: kq × 10^−10
Sequence of BSA (P02769 25-607): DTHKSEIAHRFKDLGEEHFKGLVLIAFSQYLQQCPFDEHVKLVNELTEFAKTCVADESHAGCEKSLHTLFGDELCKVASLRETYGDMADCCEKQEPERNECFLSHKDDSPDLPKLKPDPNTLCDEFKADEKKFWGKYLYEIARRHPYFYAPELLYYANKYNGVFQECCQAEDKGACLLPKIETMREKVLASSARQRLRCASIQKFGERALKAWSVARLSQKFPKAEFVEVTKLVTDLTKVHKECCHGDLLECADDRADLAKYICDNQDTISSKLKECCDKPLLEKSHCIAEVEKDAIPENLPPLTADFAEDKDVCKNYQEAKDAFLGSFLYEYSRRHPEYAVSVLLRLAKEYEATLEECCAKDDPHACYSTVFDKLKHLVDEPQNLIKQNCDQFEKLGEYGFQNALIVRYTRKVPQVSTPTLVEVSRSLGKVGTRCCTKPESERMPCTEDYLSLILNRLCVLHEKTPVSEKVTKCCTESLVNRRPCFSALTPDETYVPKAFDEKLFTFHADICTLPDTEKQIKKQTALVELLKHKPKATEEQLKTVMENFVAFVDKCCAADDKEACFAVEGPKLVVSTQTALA
Outline: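 BSA stock (10.4 μM) made in 5.0 mM Tris–HCl/50 mM NaCl, pH 7.2, with concentration set from A278 (ε 4.4 × 10^4 M−1 cm−1). Equilibrated buffered BSA with test compound at 0–130 μM at room temperature. Excitation 278 nm; tryptophan emission read over 250–450 nm. Ksv taken from the slope of Io/I versus [Q].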

[4] = tested on: CT-DNA; test: Fluorescence EtBr exchange titration on CT-DNA; type: binding; settings: for Stern–Volmer quenching constant K sv × 10^−3: Tris–HCl buffer pH 7.2, head: Ksv × 10^−3; for bimolecular quenching rate constant k q × 10^−13: τ0 = 23 ns, head: kq × 10^−13
Outline: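 CT-DNA (10 μM) premixed with EtBr (10 μM) in 5.0 mM Tris–HCl/50 mM NaCl, pH 7.2, then held 4 h at 4 °C. Titrated with incremental aliquots of 5.0 mM test-compound stock in 50% DMSO. Excitation 500 nm; emission decrease recorded over 520–700 nm. Filter-effect corrections applied. DNA concentration set from A260 (ε ≈ 6600 M−1 cm−1).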

[5] = tested on: HepG2 cells; settings: cited from earlier work

For `CC[n+]1c(-c2ccccc2)c2cc(N)ccc2c2ccc(N)cc21.[Br-]` [EtBr, 3,8-diamino-5-ethyl-6-phenylphenanthridinium bromide], the “relative viscosity of CT-DNA solutions with increasing concentration” value [1] was “increased dramatically”.

For `Cc1cc2nc(-c3ccccn3)c(-c3ccccn3)nc2cc1C.[Cl][Pt][Cl]` [dmbpqPtCl2], the IC50 [2] was 14.9 ± 1.4 µM, the “number of binding sites, n” value [3] was 0.98 ± 0.03 and the “binding constant K F × 10^−5” value [3] was 2.97 ± 0.07 M^−1. The “Stern–Volmer quenching constant K sv × 10^−5” value [3] was 3.47 ± 0.11 M^−1, the “bimolecular quenching rate constant k q × 10^−10” value [3] was 6.98 ± 0.3 M^−1 s^−1 and the “Stern–Volmer quenching constant K sv × 10^−3” value [4] was 3.26 ± 0.05 M^−1. For the same molecule, the “bimolecular quenching rate constant k q × 10^−13” value [4] was 1.47 ± 0.16 M^−1 s^−1.

For `N.N.[Cl][Pt][Cl]` [cisplatin], the IC50 [5] is given as 17.9 ± 2.1 µM.

With `[Cl][Pt][Cl].c1ccc(-c2nc3cc4ccccc4cc3nc2-c2ccccn2)nc1` [bbqPtCl2] the IC50 [2] was 17.4 ± 2 µM, the “number of binding sites, n” value [3] was 1.01 ± 0.05 and the “binding constant K F × 10^−5” value [3] was 5.34 ± 0.10 M^−1. For the same molecule, the “Stern–Volmer quenching constant K sv × 10^−5” value [3] was 4.78 ± 0.19 M^−1, the “bimolecular quenching rate constant k q × 10^−10” value [3] was 9.61 ± 0.5 M^−1 s^−1 and the “Stern–Volmer quenching constant K sv × 10^−3” value [4] was 5.49 ± 0.07 M^−1. For the same molecule, the “bimolecular quenching rate constant k q × 10^−13” value [4] was 2.52 ± 0.22 M^−1 s^−1.

For `[Cl][Pt][Cl].c1ccc(-c2nc3ccccc3nc2-c2ccccn2)nc1` [bpqPtCl2], the IC50 [2] was 15.7 ± 1.6 µM, the “number of binding sites, n” value [3] was 0.98 ± 0.03 and the “binding constant K F × 10^−5” value [3] was 1.93 ± 0.02 M^−1. The “Stern–Volmer quenching constant K sv × 10^−5” value [3] was 2.47 ± 0.03 M^−1, the “bimolecular quenching rate constant k q × 10^−10” value [3] was 4.97 ± 0.2 M^−1 s^−1 and the “Stern–Volmer quenching constant K sv × 10^−3” value [4] was 2.43 ± 0.02 M^−1. For the same molecule, the “bimolecular quenching rate constant k q × 10^−13” value [4] was 1.06 ± 0.10 M^−1 s^−1.
